According to ChEMBL document CHEMBL1152562, “Design, synthesis and evaluation of flavonoid derivatives as potent AChE inhibitors” (Bioorg Med Chem, 2009):
pIC50: −log10 of the molar value.

Key:
[1] = target: Butyrylcholinesterase (Rattus norvegicus, UniProt Q9JKC1); experiment: Inhibition of BChE in rat serum after 15 mins by modified Ellman's method; format: cell-free
Summary of the method: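 Enzyme source was rat serum. Substrate butyrylthiocholine iodide 0.4 mmol/L in sodium phosphate buffer ([…]). Serum was incubated with the test compound at several concentrations at 37 °C for 15 min. Activity was read spectrophotometrically by a modified Ellman method, with IC50 derived from the concentration series.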

[2] = target: T1, Acetylcholinesterase (Rattus norvegicus, UniProt P37136); experiment: Inhibition of AChE in rat cortex after 15 mins by modified Ellman's method
T1 sequence (P37136 whole entry): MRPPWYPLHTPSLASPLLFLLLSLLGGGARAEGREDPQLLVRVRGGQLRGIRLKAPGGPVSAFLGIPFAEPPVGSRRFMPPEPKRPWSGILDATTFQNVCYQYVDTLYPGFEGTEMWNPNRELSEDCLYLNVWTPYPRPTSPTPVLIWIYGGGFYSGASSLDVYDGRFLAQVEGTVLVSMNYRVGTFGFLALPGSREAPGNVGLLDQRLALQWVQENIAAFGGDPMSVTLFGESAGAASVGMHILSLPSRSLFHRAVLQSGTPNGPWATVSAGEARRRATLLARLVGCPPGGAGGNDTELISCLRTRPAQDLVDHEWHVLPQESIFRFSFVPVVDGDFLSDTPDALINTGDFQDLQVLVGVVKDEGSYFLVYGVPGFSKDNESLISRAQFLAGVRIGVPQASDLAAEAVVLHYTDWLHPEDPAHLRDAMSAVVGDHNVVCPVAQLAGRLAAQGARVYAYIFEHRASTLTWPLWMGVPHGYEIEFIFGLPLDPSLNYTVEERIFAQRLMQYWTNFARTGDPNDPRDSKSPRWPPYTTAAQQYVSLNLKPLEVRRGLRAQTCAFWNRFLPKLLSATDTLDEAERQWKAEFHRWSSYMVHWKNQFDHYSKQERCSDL

Chain of Butyrylcholinesterase (Q9JKC1 whole entry): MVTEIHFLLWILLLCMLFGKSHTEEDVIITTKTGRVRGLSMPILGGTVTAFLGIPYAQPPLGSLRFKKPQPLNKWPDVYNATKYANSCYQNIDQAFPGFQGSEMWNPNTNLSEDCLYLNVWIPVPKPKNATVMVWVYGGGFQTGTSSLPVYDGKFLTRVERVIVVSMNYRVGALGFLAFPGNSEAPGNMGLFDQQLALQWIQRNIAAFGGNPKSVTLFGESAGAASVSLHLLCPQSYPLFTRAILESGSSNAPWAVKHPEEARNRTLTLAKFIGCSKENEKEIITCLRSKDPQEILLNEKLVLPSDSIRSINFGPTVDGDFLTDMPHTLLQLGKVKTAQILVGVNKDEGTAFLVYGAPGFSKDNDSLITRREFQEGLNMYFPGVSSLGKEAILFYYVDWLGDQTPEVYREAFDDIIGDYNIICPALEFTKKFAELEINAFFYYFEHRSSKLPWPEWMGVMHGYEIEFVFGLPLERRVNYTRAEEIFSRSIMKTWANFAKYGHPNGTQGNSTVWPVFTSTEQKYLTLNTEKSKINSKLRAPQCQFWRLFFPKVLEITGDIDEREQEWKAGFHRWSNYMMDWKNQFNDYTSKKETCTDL

| SMILES | pIC50 [1] | pIC50 [2] |
| --- | --- | --- |
| COc1cc2oc(-c3ccc(CN4CCCC4)cc3)cc(=O)c2cc1OC | 4.05 | 7.26 |
| CCN(C)Cc1ccc(/C=C/C(=O)c2cc(OC)c(OC)cc2O)cc1 | < 4.00 | 6.90 |
| CCN(CC)Cc1ccc(/C=C/C(=O)c2cc(OC)c(OC)cc2O)cc1 | < 4.00 | 6.99 |
| CCN(CC)Cc1cccc(/C=C/C(=O)c2cc(OC)c(OC)cc2O)c1 | < 4.00 | 5.79 |
| COc1cc(O)c(C(=O)/C=C/c2ccc(CN3CCCC3)cc2)cc1OC | < 4.00 | 7.43 |
| COc1cc(O)c(C(=O)/C=C/c2cccc(CN3CCCC3)c2)cc1OC | 4.11 | 7.33 |
| COc1cc(O)c(C(=O)/C=C/c2ccc(CN3CCCCC3)cc2)cc1OC | < 4.00 | 6.91 |
| CCN(C)Cc1ccc(-c2cc(=O)c3cc(OC)c(OC)cc3o2)cc1 | < 4.00 | 6.47 |
| CCN(CC)Cc1ccc(-c2cc(=O)c3cc(OC)c(OC)cc3o2)cc1 | 4.19 | 6.19 |
| CCN(CC)Cc1cccc(-c2cc(=O)c3cc(OC)c(OC)cc3o2)c1 | < 4.00 | 5.22 |
| COc1cc2oc(-c3cccc(CN4CCCC4)c3)cc(=O)c2cc1OC | < 4.00 | 6.15 |
| COc1cc2oc(-c3ccc(CN4CCCCC4)cc3)cc(=O)c2cc1OC | 4.12 | 7.47 |
| CCN(C)Cc1ccc(C2CC(=O)c3cc(OC)c(OC)cc3O2)cc1 (stereo not drawn) | < 4.00 | 5.33 |
| CCN(CC)Cc1ccc(C2CC(=O)c3cc(OC)c(OC)cc3O2)cc1 (stereo not drawn) | < 4.00 | 5.30 |
| CCN(CC)Cc1cccc(C2CC(=O)c3cc(OC)c(OC)cc3O2)c1 (stereo not drawn) | < 4.00 | 3.76 |
| COc1cc2c(cc1OC)C(=O)CC(c1ccc(CN3CCCC3)cc1)O2 (stereo not drawn) | 4.17 | 5.91 |
| COc1cc2c(cc1OC)C(=O)CC(c1cccc(CN3CCCC3)c1)O2 (stereo not drawn) | < 4.00 | 5.27 |
| COc1cc2c(cc1OC)C(=O)CC(c1ccc(CN3CCCCC3)cc1)O2 (stereo not drawn) | 4.32 | 6.61 |
| CCN(C)Cc1ccc(-c2coc3cc(OC)c(OC)cc3c2=O)cc1 | 4.21 | 6.77 |
| CCN(CC)Cc1ccc(-c2coc3cc(OC)c(OC)cc3c2=O)cc1 | < 4.00 | 6.22 |
| CCN(CC)Cc1cccc(-c2coc3cc(OC)c(OC)cc3c2=O)c1 | < 4.00 | 6.25 |
| COc1cc2occ(-c3ccc(CN4CCCC4)cc3)c(=O)c2cc1OC | 4.74 | 8.40 |
| COc1cc2occ(-c3cccc(CN4CCCC4)c3)c(=O)c2cc1OC | < 4.00 | 7.15 |
| COc1cc2occ(-c3ccc(CN4CCCCC4)cc3)c(=O)c2cc1OC | < 4.00 | 7.17 |
